Series [1] deals with T1, Thromboxane A2 receptor (Rattus norvegicus) (UniProt P34978).
T1 sequence (whole entry): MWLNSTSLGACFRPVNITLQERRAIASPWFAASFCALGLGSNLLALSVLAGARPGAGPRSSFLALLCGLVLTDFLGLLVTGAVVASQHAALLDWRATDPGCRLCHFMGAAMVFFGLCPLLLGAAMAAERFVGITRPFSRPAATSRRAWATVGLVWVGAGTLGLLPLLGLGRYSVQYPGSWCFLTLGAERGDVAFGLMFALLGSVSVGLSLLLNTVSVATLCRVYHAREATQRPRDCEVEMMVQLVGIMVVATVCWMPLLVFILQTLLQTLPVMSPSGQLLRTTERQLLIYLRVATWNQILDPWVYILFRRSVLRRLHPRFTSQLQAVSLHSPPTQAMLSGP
Briefly: Compound was evaluated for the selectivity of Thromboxane 1 receptors isolated from rat aorta by displacing U-46,619. The format is functional, tissue-based. Put shortly:
(§1)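 Isolated-tissue functional selectivity screen, run at a single standard concentration of 10 μM, recording any change in the response to the receptor agonist.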

In series [2] the test system is Cysteinyl leukotriene receptor (Cavia porcellus). Kind of series: Inhibition of percent protection from LTD4-induced dyspnea in a conscious guinea pig administered intravenously.
The target of series [3] is Alpha-2 adrenergic receptor (Mus musculus) (UniProt P30545+Q01338+Q01337). Kind of series: Compound was evaluated for the selectivity of alpha 2 adrenergic receptors isolated from mouse vas deferens by displacing clonidine. The format is functional, tissue-based. An outline of the steps: as §1
The target of series [4] is Histamine H1 receptor (Cavia porcellus) (UniProt P31389). Briefly: Compound was evaluated for the selectivity of Histaminergic 1 receptor isolated from guinea pig ileum by displacing histamine. The format is tissue-based. Put shortly: as §1
Series [5] deals with T2, Cysteinyl leukotriene receptor 1 (Cavia porcellus) (UniProt Q2NNR5).
T2 sequence (whole entry): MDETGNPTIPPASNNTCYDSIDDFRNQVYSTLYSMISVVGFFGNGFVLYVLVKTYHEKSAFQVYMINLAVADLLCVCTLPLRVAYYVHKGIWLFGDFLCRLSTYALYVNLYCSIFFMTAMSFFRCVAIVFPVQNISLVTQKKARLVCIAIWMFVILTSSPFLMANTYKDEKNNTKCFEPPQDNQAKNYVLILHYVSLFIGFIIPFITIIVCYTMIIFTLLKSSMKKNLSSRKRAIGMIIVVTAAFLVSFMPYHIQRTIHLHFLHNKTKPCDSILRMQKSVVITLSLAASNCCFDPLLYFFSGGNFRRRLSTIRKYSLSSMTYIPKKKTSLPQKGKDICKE
Kind of series: Effective dose for the inhibition of percent protection from LTD4-induced dyspnea in a conscious guinea pig administered through oral route. The format is functional. Put shortly:
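Conscious guinea pig dyspnea model with LTD4 challenge; percent protection from dyspnea plotted against dose (oral or intravenous). ED50 obtained by regression using at least three doses from the linear portion of the dose-response curve; SEM for percent protection was generally ≤25% at each dose.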

Series [6] can be described thus: Compound was evaluated for the oral bioavailability in dog. The format is ADME, organism-based, Canis lupus familiaris. Conditions: in vivo, read-out: Bioavailabiility.
A short description of series [7]: Bioavailability in guinea pig. The format is ADME, organism-based, Cavia porcellus. The following applies: in vivo.
Series [8] in a line: Compound was evaluated for clearance in rat. Conditions: in vivo. The format is ADME, organism-based.
A short description of series [9]: Clearance in guinea pig. The format is ADME, organism-based, Cavia porcellus. Conditions: in vivo.
Series [10] concerns the target Prostaglandin E2 receptor EP2 subtype (Homo sapiens) (UniProt P43116). Kind of series: Compound was evaluated for the selectivity of Prostaglandin 2 receptors isolated from guinea pig ileum by displacing PGE-2. The following applies: Cavia porcellus; Trachea; in the assay text read “guinea pig trachea” for “guinea pig ileum”; target entry is the homologue from another species. The format is tissue-based. An outline of the steps:
as §1

Series [11] deals with Beta-1 adrenergic receptor (Cavia porcellus) (UniProt B0FL73). Kind of series: Compound was evaluated for the selectivity of Beta 1 adrenergic receptors isolated from guinea pig right atrium by displacing isoproterenol. The format is functional, tissue-based. The following applies: Cardiac atrium. Put shortly:
as §1

The nature of series [12]: Compound was evaluated for the clearance in dog. The format is ADME, organism-based, Canis lupus familiaris. The following applies: in vivo.
The target in series [13] is Muscarinic acetylcholine receptor (Homo sapiens) (UniProt P20309+P08173+P11229+P08172+P08912). Kind of series: Compound was evaluated for the selectivity of Muscarinic receptors isolated from guinea pig ileum by displacing acetylcholine. The format is tissue-based. Conditions: Cavia porcellus, target entry is the homologue from another species. An outline of the steps: as §1

A short description of series [14]: ED50 (p.o.) / ED50 (i.v.) ratio of the compound. Type of series: functional. Put shortly:
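Ratio of oral ED50 to intravenous ED50 from the conscious guinea pig LTD4-induced dyspnea model, used as an index of oral bioavailability.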

Series [15] addresses T3, Cysteinyl leukotriene receptor 1 (Cavia porcellus, UniProt Q2NNR5).
T3 sequence (Q2NNR5 whole entry): T2 sequence (whole entry)
Briefly: Inhibition constant for displacement of [3H]LTD4 on guinea pig lung parenchymal membranes. Type of series: tissue-based, Lung parenchyma. An outline of the steps:
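Guinea pig lung parenchymal membranes; competitive displacement of [3H]LTD4. Ki taken as mean of two experiments, each run in duplicate on separate membrane batches.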
Background: Loss of bound radioactivity is the signal in a displacement assay; it reports binding, not function.

The nature of series [16]: Compound was evaluated for the oral bioavailability in rat. Conditions: in vivo, read-out: Bioavailabiility. The format is ADME, organism-based.
The target in series [17] is T4, Prostaglandin E2 receptor EP1 subtype (Homo sapiens) (UniProt P34995).
T4 sequence (whole entry): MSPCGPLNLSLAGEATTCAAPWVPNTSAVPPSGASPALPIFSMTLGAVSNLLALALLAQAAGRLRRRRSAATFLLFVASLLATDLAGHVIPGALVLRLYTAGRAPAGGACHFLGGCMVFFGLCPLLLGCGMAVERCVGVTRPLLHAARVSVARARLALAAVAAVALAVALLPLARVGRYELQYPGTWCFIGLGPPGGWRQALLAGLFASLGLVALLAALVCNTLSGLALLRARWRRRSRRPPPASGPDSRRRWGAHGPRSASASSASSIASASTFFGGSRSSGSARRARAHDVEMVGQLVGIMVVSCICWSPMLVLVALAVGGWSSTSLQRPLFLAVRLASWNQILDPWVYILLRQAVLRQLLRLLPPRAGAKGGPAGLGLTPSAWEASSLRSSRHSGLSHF
Briefly: Compound was evaluated for the selectivity of Prostaglandin 1 receptors isolated from guinea pig ileum by displacing PGE-2. Conditions: Cavia porcellus, target entry is the homologue from another species.

Series [18] deals with T2, Cysteinyl leukotriene receptor 1 (Cavia porcellus). Kind of series: Binding constant in guinea pig tracheal spirals with LTE4. Type of series: tissue-based. Conditions: Trachea. Put shortly: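 Guinea pig tracheal spirals contracted with LTE4 as agonist. Antagonist KB derived from concentration-response curves and reported as -log(KB) (pKB); n = number of concentration-response curves.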

The test system of another series is Cavia porcellus. Briefly: Percent inhibition of protection from LTD4-induced dyspnea in a conscious guinea pig administered through oral route at a dose of 3 umol/kg. The format is functional.

For orientation: pKB means −log10 of the KB, conventionally taken in molar units. By ED50 is commonly meant the dose that gives a 50% effect, or the effect in half of the subjects. As usually defined, the clearance is the rate of elimination divided by the concentration. For orientation: Ki means a measure of affinity in units of concentration, obtained from inhibition or displacement. As usually defined, the inhibition in vivo is how much of the control response was suppressed. Low readings indicate little suppression, high ones strong suppression.

Prostaglandin E2 receptor EP2 subtype (Homo sapiens), sequence (P43116 whole entry): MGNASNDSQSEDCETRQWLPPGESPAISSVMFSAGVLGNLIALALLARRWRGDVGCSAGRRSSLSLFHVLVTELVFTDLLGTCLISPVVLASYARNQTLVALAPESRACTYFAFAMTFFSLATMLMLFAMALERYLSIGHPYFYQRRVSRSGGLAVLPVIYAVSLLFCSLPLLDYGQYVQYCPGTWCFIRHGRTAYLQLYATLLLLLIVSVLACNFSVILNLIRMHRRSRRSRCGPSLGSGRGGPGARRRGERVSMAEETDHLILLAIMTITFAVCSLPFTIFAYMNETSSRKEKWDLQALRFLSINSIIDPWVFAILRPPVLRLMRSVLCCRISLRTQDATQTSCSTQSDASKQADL
Beta-1 adrenergic receptor (Cavia porcellus), sequence (B0FL73 1-467): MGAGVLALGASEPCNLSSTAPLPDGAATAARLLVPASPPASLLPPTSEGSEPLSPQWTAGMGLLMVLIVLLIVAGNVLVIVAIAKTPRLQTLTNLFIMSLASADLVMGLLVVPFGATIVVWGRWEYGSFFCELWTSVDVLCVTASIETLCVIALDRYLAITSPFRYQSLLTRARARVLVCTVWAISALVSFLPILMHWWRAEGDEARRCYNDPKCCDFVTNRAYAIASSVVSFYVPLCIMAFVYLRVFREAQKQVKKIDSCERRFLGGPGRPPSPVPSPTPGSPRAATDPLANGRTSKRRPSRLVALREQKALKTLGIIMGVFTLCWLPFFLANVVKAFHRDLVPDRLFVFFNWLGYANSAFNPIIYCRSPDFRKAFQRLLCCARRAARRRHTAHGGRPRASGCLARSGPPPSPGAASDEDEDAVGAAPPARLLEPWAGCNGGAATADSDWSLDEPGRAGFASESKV
Histamine H1 receptor (Cavia porcellus), sequence (P31389 whole entry): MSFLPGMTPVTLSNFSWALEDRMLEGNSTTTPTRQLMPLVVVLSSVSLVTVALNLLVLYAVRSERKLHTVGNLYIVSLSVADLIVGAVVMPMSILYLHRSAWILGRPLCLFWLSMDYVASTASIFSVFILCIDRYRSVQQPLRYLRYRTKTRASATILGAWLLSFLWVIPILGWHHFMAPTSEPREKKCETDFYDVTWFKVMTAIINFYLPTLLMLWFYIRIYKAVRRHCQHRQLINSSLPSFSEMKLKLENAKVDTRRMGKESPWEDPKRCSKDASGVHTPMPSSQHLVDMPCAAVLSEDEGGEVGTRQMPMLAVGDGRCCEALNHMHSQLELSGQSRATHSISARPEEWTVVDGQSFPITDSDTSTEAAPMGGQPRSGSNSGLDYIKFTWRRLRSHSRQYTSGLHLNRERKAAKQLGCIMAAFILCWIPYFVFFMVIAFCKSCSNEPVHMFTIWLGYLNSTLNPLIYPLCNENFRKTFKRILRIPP

In the case of `COc1cc(C(=O)NS(=O)(=O)c2ccccc2C)ccc1Cc1cn(C)c2ccc(C(=O)NC[C@H](C)CC(F)(F)F)cc12`, the negative-log KB (pKB) in [1], in [3], in [4], in series [10], in series [11] and in series [13] was < 5 throughout. Also, the values for the pKB in [17] and in series [18] were 5.23 and 10.1, respectively. Moreover, the ED50 in series [2] came to 0.022 µmol/kg; in series [5], 1.14 µmol/kg. For the same compound, the results for the bioavailability in series [6], in series [7] and in series [16] were 38%, 15% and 33%, respectively. The clearance in [8] is 1.17 mL/min/kg; in [9], 14.2 mL/min/kg; in series [12] it was 5.17 mL/min/kg. In addition, the Ratio in series [14] turned out to be 52. In [15], the affinity, expressed as Ki, was 0.42 nM.
With `COc1cc(C(=O)NS(=O)(=O)c2ccccc2C)ccc1Cc1cn(C)c2ccc(C(=O)NCCC(C(F)(F)F)C(F)(F)F)cc12`, the inhibition in vivo at 3 µmol/kg in the series with Cavia porcellus was 19%. In series [15], the inhibition constant Ki was determined as 1.2 nM. The compound further displayed a pKB in [18] of 9.3.
